From article PMC6447837 (Cancer Science, 2019)

Experiments:
plc/prf/5 = details: plc/prf/5, Hepatocarcinoma; ref Zhang et al (2016) 35; cited from earlier work
ZR‐75‐1 = details: ZR‐75‐1, Breast cancer; ref Zhang et al (2016) 35; cited from earlier work
RAMOS = details: Lymphoma, ref Zhang et al (2016) 35; cited from earlier work
Lyn = Lyn (Homo sapiens, UniProt P07948); test: Radiometric kinase IC50 assay; type: biochemical
L929 = details: L929, Mouse fibroblast (normal cell line); ref Zhang et al (2016) 35; cited from earlier work
205 other kinases = test: Radiometric kinase assay, remaining panel; type: biochemical, human; details: 205 other kinases of the panel; did not show activity
Bxpc‐3 cells [1] = test: EdU incorporation; type: cell-based, human; details: 24 hours
Method in brief: (§1)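 Cells were seeded overnight at 5000-8000 per well in 96-well plates, then exposed to test compound for 24 h. Cells were then incubated with EdU followed by Hoechst, using a commercial kit per manufacturer's instructions. EdU marks proliferating cells and Hoechst marks nuclei. The read-out was the percentage of EdU-positive cells, as mean of n = 3 with SD.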

Bxpc‐3 cells [2] = test: Wound healing assay; type: cell-based, human; details: 18 hours
SMMC7721 = details: SMMC7721, Hepatocarcinoma; ref Zhang et al (2016) 35; cited from earlier work
STAT3 = test: Immunohistochemistry of xenograft tumor tissues; type: in vivo, NOD‐SCID mice; details: Aspc‐1 and Bxpc‐3 models; LY‐1816 and dasatinib 40 mg/kg/d p.o., gemcitabine 80 mg/kg/wk; IHC
Method in brief: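 Six-week-old female NOD-SCID mice received 5 × 10⁶ to 1 × 10⁷ cells s.c. in the right flank. Treatment began at about 200 mm³. Test compound (40 mg/kg/d) was given once daily by oral gavage in 25% PEG400 plus 5% DMSO in water. Tumors were resected at the end of dosing. Frozen sections were immunostained and imaged by light microscopy.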

Fyn = Fyn (Homo sapiens, UniProt P06241); test: Radiometric kinase IC50 assay; type: biochemical
Sequence of Fyn (P06241 whole entry): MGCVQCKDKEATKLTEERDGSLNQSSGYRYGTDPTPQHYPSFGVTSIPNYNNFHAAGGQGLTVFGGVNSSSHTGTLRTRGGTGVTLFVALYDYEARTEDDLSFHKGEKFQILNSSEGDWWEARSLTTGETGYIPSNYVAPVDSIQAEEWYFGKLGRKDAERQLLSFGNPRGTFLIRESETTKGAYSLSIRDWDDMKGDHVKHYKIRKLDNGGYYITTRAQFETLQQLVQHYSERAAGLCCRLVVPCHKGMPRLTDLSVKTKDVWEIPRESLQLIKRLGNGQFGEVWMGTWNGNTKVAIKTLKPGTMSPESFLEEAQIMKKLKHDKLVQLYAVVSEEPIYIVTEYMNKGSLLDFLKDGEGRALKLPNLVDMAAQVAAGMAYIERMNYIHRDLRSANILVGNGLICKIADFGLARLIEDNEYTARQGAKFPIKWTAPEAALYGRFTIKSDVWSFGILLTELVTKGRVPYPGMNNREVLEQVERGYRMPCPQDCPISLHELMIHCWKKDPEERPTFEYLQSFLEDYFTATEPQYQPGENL

HT29 = details: HT29, Colorectal carcinoma; mean ± SD; ref Zhang et al (2016) 35; cited from earlier work
Src = test: Immunohistochemistry of xenograft tumor tissues; type: in vivo, NOD‐SCID mice; details: Aspc‐1 and Bxpc‐3 models; LY‐1816 and dasatinib 40 mg/kg/d p.o., gemcitabine 80 mg/kg/wk; IHC
Aspc‐1 xenograft = test: Subcutaneous xenograft model; type: in vivo, NOD‐SCID mice; details: Aspc‐1 model
Method in brief: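 Female NOD‑SCID mice bearing s.c. right‑flank tumors (5 × 10⁶–1 × 10⁷ cells injected) were randomized at 100–200 mm³ (6–7 per group). They received test compound in 25% PEG400/5% DMSO/water by oral gavage once daily for 18 days, or vehicle. Tumors were measured by caliper every 3 days, with volume = length × width² × 0.5.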

HL‐60 = details: HL‐60, Acute myeloid leukemia; mean ± SD; ref Zhang et al (2016) 35; cited from earlier work
Bxpc‐3 = test: MTT antiviability assay; type: cell-based; details: Homo sapiens, BXPC-3, 72 h
BT474 = details: BT474, Breast cancer; ref Zhang et al (2016) 35; cited from earlier work
SW1990 = test: MTT antiviability assay; type: cell-based; details: Homo sapiens, SW1990, 72 h
Aspc‐1 cells [3] = test: Transwell invasion assay; type: cell-based, human
Method in brief: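 Inserts were precoated with polymerized collagen type I. Cells were seeded on the insert bottom in serum‑free medium with serial dilutions of test compound or vehicle, with 10% FBS medium in the lower chamber. After one day, cells were stained with calcein‑AM and optical sections taken at 10‑μm intervals. Invasion was scored as cells moving >20 μm into collagen; n = 3, mean with SD.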

HCC1937 = details: HCC1937, Triple negative breast cancer; mean ± SD; ref Zhang et al (2016) 35; cited from earlier work
HPAF‐II = test: MTT antiviability assay; type: cell-based; details: Homo sapiens, 72 h
Aspc‐1 cells [4] = test: EdU incorporation; type: cell-based, human; details: 24 hours
Method in brief: as §1

Bxpc‐3 cells [5] = test: Colony formation assay; type: cell-based, human; details: 18 days
Method in brief: (§2)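 Cells were seeded at 5000-8000 per well and treated with test compound the next day, from DMSO stocks diluted in medium. Medium with vehicle or compound was replaced every 4 days. Cells were then methanol-fixed and crystal violet-stained. Colonies of more than 50 cells were counted under an inverted microscope and expressed as a percentage of colony numbers. Mean of n = 3, with SD.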

Aspc‐1 cells [6] = test: Colony formation assay; type: cell-based, human; details: 14 days
Method in brief: as §2

KG‐1a = test: MTT antiviability assay; type: cell-based; details: Homo sapiens, 72 h
MDA‐MB‐415 = details: MDA‐MB‐415, Breast cancer; ref Zhang et al (2016) 35; cited from earlier work
cleaved caspase‐3 = test: Immunohistochemistry of xenograft tumor tissues; type: in vivo, NOD‐SCID mice; details: xenograft models; LY‐1816 40 mg/kg/d p.o., gemcitabine 80 mg/kg/wk; IHC
Method in brief: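 Aspc‑1 or Bxpc‑3 s.c. tumors in NOD‑SCID mice were dosed p.o. daily from about 200 mm³, with vehicle controls. At study end, tumors were resected. Frozen sections were immunostained and imaged by light microscopy, and cleaved caspase‑3‑positive cells were counted.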

DU145 = details: DU145, Prostate carcinoma; ref Zhang et al (2016) 35; cited from earlier work
PANC‐1 = test: MTT antiviability assay; type: cell-based; details: Homo sapiens, PANC-1, 72 h

Sequence of Lyn (P07948 whole entry): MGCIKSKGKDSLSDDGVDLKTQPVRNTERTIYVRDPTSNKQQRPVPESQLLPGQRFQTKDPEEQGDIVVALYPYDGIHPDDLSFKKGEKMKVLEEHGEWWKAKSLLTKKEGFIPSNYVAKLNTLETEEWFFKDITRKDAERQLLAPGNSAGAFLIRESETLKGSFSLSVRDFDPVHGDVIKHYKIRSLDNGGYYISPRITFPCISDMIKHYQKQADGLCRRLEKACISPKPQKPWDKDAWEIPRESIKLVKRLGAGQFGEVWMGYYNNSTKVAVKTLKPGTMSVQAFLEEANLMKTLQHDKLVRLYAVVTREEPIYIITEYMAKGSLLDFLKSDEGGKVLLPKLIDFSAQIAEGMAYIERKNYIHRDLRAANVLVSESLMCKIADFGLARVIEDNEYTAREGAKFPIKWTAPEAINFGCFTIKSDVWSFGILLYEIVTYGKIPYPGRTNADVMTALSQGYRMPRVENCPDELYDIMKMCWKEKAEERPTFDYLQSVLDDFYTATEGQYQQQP

For `Cc1ccc(NC(=O)c2ccc(C)c(C(F)(F)F)c2)cc1C#Cc1nn(C2CCC(O)CC2)c2ncnc(N)c12` (stereo not drawn) [LY‐1816, N‐(3‐((4‐amino‐1‐(4‐hydroxycyclohexyl)‐1H‐pyrazolo[3,4‐d]pyrimidin‐3‐yl)ethynyl)‐4‐methylphenyl)‐4‐methyl‐3‐(trifluoromethyl)benzamide], the IC50 (plc/prf/5) is given as roughly 10000 nM, the IC50 (ZR‐75‐1) is given as roughly 10000 nM and the IC50 (RAMOS) is given as roughly 10000 nM. The IC50 (Lyn) was 4 nM, the IC50 (L929) was greater than 10000 nM and the IC50 (205 other kinases) was greater than 10000 nM. For the same molecule, the “DNA replication (EdU)” value (Bxpc‐3 cells [1]) was “dose‐dependently suppress the DNA replication”, the cell migration (Bxpc‐3 cells [2]) was “dose‐dependently reduced cell migration” and the IC50 (SMMC7721) was greater than 10000 nM. For the same molecule, the “phosphorylation of STAT3 in tumor tissues” value (STAT3) was “evidently reduced the phosphorylation of Src and STAT3”, the IC50 (Fyn) was 6 nM and the IC50 (HT29) was 231 ± 12 nM. The “phosphorylation of Src in tumor tissues” value (Src) was “evidently reduced the phosphorylation of Src and STAT3”, the “tumor‐inhibition rate” value (Aspc‐1 xenograft; 40 mg/kg daily, orally, 18 days) was greater than 90% and the antitumor activity (Aspc‐1 xenograft; LY‐1816 20 or 40 mg/kg/d p.o., dasatinib 40 mg/kg/d p.o., gemcitabine 80 mg/kg once a week) was “dose‐dependent tumor inhibitory activities”. The IC50 (HL‐60) was 31 ± 12 nM, the IC50 (Bxpc‐3) was 58 ± 11 nM and the IC50 (BT474) was greater than 10000 nM. For the same molecule, the IC50 (SW1990) was 42 ± 53 nM, the cell invasion (Aspc‐1 cells [3]) was “significantly suppressed the invasion” and the IC50 (HCC1937) was 455 ± 87 nM. For the same molecule, the IC50 (HPAF‐II) was 215 ± 31 nM, the “DNA replication (EdU)” value (Aspc‐1 cells [4]) was “dose‐dependently suppress the DNA replication” and the colony growth (Bxpc‐3 cells [5]) was “significantly inhibited the colony growth”. For the same molecule, the colony growth (Aspc‐1 cells [6]) was “significantly inhibited the colony growth”, the IC50 (KG‐1a) was greater than 10000 nM and the IC50 (MDA‐MB‐415) was roughly 10000 nM. The “cleaved caspase‐3 stain in tumor tissues” value (cleaved caspase‐3) was “considerable ability to induce apoptosis”, the IC50 (DU145) was greater than 10000 nM and the IC50 (PANC‐1) was 123 ± 15 nM.
